MEX-5 binding = C. elegans MEX-5 TCR-2 RNA binding activity. Q9XUB2. MEX-5/FITC-TCR2 RNA binding, fluorescence polarization; hits give low values. activity score (negative = inhibition of binding), % at 10 µM. actives 0.38% (n = 300,000). AID 1832;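 active = inhibition past about -25% in most replicates, and total fluorescence under double the plate's negative control median, limit read from the data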
HCV core dimer = HCV core protein dimerization inhibition; inhibition, % at 5 µM; TR-FRET GST/Flag-core106 dimerization, 1536-well; actives 0.33% (n = 300,000); AID 1899;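 active = inhibition above the mean of all tested compounds plus 3 SD, set per screening campaign, cut at about 45% in these data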
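test system = GST/Flag-tagged HCV core106 proteins | probe or stimulus = Eu donor and XL665 acceptor anti-tag antibodies | times = compound-protein-antibody incubation 4 h at 22.5 °C | signal = TR-FRET, excitation 340 nm, emission 617 and 671 nm | measure = percent inhibition of core106 dimerization signal | controls = wells lacking GST-core106 and wells with excess unlabelled core106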
CendR NRP1 mod = NRP-1/CendR interaction modulation; FAM-RPARPAR peptide binding to NRP-1, fluorescence polarization; actives 0.85% (n = 360,000); inhibition, % at 25 µM;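 active = inhibition or corrected inhibition above about 18%, plus a signal ratio from 0.5 to 1.5, limit read from the data, passing the limit was not always enough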
Target sequence (O14786 whole entry, looked up): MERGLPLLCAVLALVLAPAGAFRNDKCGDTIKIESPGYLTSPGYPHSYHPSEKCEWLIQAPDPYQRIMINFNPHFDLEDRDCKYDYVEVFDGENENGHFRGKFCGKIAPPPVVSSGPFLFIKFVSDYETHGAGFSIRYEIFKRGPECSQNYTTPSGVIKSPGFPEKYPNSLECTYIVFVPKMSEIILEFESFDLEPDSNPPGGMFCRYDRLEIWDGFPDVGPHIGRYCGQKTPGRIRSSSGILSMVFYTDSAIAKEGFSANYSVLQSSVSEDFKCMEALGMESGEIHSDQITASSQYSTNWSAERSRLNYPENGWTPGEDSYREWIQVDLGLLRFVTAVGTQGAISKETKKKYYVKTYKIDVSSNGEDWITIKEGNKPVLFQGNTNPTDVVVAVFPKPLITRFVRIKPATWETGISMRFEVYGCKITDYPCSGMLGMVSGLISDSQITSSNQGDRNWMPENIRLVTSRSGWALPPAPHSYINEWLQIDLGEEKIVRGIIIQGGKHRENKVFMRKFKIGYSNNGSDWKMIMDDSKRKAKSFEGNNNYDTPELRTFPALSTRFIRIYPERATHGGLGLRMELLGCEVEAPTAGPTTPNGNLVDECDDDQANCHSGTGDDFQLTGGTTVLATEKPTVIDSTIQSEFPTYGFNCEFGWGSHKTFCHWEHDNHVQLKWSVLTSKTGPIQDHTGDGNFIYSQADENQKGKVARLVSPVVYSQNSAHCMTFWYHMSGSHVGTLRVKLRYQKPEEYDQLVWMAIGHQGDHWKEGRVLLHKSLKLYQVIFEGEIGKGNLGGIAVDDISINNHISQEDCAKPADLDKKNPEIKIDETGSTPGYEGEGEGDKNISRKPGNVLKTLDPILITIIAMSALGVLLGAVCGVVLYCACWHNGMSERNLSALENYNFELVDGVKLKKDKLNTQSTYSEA
DNA FID counter = counter-screen for HCV NS3 helicase inhibitors: DNA intercalator displacement | actives 0.17% (n = 290,000) | inhibition, % at 7.9 µM | AID 1845 | DNA fluorescent intercalator displacement, fluorescence; in the data active = inhibition above about 37%;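 note: higher means more ethidium bromide displaced from hairpin DNA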
A number is an active result; – = inactive; · = no result given. Hits are enriched below; roughly 1.5% of the tested compounds scored in any of these assays.

SMILES	MEX-5 binding	HCV core dimer	CendR NRP1 mod	DNA FID counter
CCSc1nnc(NC(=O)C2Cc3ccccc3CN2C(=O)c2ccco2)s1 (stereo unspecified)	–	85	–	–
O=C(COC(=O)c1ccccc1Nc1ccccc1)NCc1ccccc1	·	–	–	–
COc1ccccc1COC(=O)C(NC(=O)c1ccc(C)cc1)C(C)C (stereo unspecified)	·	·	–	·
COCCN1C=C(C(=O)OC)C(c2ccccc2Cl)C(C(=O)OC)=C1	·	–	21.9	–
N=c1c(C(=O)NCc2ccccc2)cc2c(=O)n3ccccc3nc2n1Cc1ccco1	–	–	–	–
COc1ccccc1N1CCN(C2CCCN(C(=O)c3cc(C(C)C)on3)C2)CC1 (stereo unspecified)	·	·	–	·
Cc1sc(N=Nc2ccc(N(C)C)cc2)[n+]([O-])c1C	·	·	–	·
COc1ccc(-c2nn(-c3ccccc3)cc2/C=C(\C#N)C(N)=O)cc1[N+](=O)[O-]	–	53.7	–	–
COc1ccc(/C=C2\SC(=O)N(CCNC(=O)Cn3[nH]c(=O)c4ccccc4c3=O)C2=O)cc1	·	·	29.4	·
Cn1nnnc1Sc1ncnc2scc(-c3ccc(Br)cc3)c12	·	·	–	·
O=C(c1[nH]c(C(F)(F)F)nc1-c1ccccc1)N1CCN(c2ncccn2)CC1	·	·	–	·
COC(=O)N1CCCCC1c1cc(C(=O)NCc2cccnc2)no1 (stereo unspecified)	·	·	–	·
CC(C)c1ccc(C(=O)NCCCN2CCOCC2)cc1	–	–	–	–
CC(C)C[C@@H](CSc1ccc(Br)cc1)N1CCN(CC(C)C)CCC1=O	–	–	21.2	·
O=C(COC(=O)c1ccncc1)Nc1cccc(Cl)c1	–	46.3	–	–
N#Cc1ccccc1OCC(=O)OCC(=O)c1ccc2c(c1)NC(=O)CO2	–	–	–	–
Oc1ccc2[nH]cnc2c1CN1CCCCC1	–	–	25.2	–
O=C1COc2ccc(C(=O)COC(=O)CCc3ccc(S(=O)(=O)N4CCOCC4)cc3)cc2N1	–	–	35	–
O=C(CCC(=O)c1cccs1)NNC(=O)c1ccccc1Cl	·	·	27	·
Cc1ccc(-c2cc(C(=O)NCc3ccco3)c3ccccc3n2)s1	–	47.0	–	–
O=C(CN1C(=O)/C(=C/c2ccco2)SC1=S)Nc1ccc(O)c(C(=O)O)c1	–	–	–	–
CN(C)/N=C/c1ccc(Sc2ccc([N+](=O)[O-])cc2[N+](=O)[O-])o1	–	–	32.7	–
O=C(Oc1ccc2c(c1)OCO2)c1cc2c(s1)CCC2	–	87	–	–
COc1ccc(N(C(=O)c2ccncc2)S(=O)(=O)c2cccc([N+](=O)[O-])c2)cc1	–	–	19	–
COc1ccc(C2=C(N)c3ccccc3C2=O)cc1	–	–	–	–
SMILES	MEX-5 binding	HCV core dimer	CendR NRP1 mod	DNA FID counter
CC1(C(=O)Nc2ccc(Cl)c(Cl)c2)CCN1C(=O)CCC1CCCC1 (stereo unspecified)	·	·	–	·
CC(=O)C1=C(NC(=O)c2ccccc2F)C[C@@H]2[C@H]1C2(C)C	–	–	17	–
COc1ccc(/C=C(\C#N)c2nc3ccc(C)cc3[nH]2)cc1Oc1ccc(C(F)(F)F)cc1[N+](=O)[O-]	-57.6	–	–	–
CC(=O)Nc1cc(-c2cccc(F)c2)cn2c(-c3ccccc3)cnc12	·	·	–	·
Cc1ccccc1C(=O)NCCN1CCC(n2c(=O)[nH]c3ccccc32)CC1	·	·	–	·
Cc1occc1C(=O)Nc1cccc(Cl)c1Cl	–	–	29.1	–
Cc1ccc(-c2cc(=O)c3cc(C)ccc3[nH]2)cc1	–	–	30.1	–
Cc1ccc(S(=O)(=O)N(C)C[C@H]2OCCCC[C@@H](C)Oc3ccc(NC(=O)Cc4ccccc4)cc3C(=O)N([C@H](C)CO)C[C@@H]2C)cc1	·	·	–	·
O=C(NCc1cccs1)c1cc(-c2ccccc2)nn1CC1CC(c2cccc([N+](=O)[O-])c2)=NO1 (stereo unspecified)	–	–	30.1	·
COc1ccc(N2CCN(C(=O)c3ccc4c(c3)NC(=O)C(CSCc3ccc(C)cc3)N4)CC2)cc1 (stereo unspecified)	–	63.7	·	–
Cn1c(=O)c2cc(NC(=O)CCc3ccccc3)ccc2n1-c1ccccc1F	·	·	–	·
CCOc1cc2c(cc1/C=C(/C#N)c1ccc(C(=O)O)cc1)OCO2	-32	–	–	–
O=S1(=O)C[C@H](N2CCN(CCO)CC2)[C@@H](COCc2ccccc2)N1	·	·	–	·
C=C(CN(C)C)C(=O)c1cc(C)ccc1C	·	·	–	·
CC(=O)Nc1ccc(C2=CC(=O)C[C@H](c3ccc(Cl)cc3)C2)cc1	·	·	–	·
COc1ccc(-n2nnnc2SC(C)C(=O)NC2CCCC2)cc1 (stereo unspecified)	·	·	20	·
CN1OC[C@@H]2CN(Cc3cc(Cl)cc(Cl)c3)[C@H](c3cccc(Oc4ccccc4)c3)C[C@@H]21	·	·	–	·
CCN(CC)CC#Cc1ccc(C)cc1	–	–	–	–
CCc1ccc(C(=O)NNC(=O)c2ccc(=O)n(C)n2)cc1	-30	–	–	–
N#Cc1cc([N+](=O)[O-])ccc1Oc1cccc(/C=N/NC(=O)c2cccc(Cl)c2)c1	–	50	–	–
COc1ccc(N(C(=O)c2cccnc2)S(=O)(=O)c2cccc([N+](=O)[O-])c2)cc1	–	–	–	–
Cn1c(=O)oc2cc(S(=O)(=O)Nc3ccccc3O)ccc21	–	·	35	–
CN(C)CCCNc1nc(-c2ccccc2)nc2ccccc12	–	–	–	58
COC(=O)C=CSC(=S)C1CCCC1=N (stereo unspecified)	·	·	–	·
CN(C)/C=C1\NC(=S)N(c2ccc(Cl)cc2)C1=O	–	–	–	–
SMILES	MEX-5 binding	HCV core dimer	CendR NRP1 mod	DNA FID counter
C#Cc1ccc(CN2CCC(C(=O)Nc3ccc(Oc4ccccc4)nc3)CC2)cc1	·	–	–	–
CC1CC(=O)Nc2ccccc2N1C(=O)COc1ccc2ccccc2c1 (stereo unspecified)	·	·	–	·
CSc1ccc(C2C(C#N)=C(N)Oc3c2ccc(=O)c2c(C)oc(C)c32)cc1 (stereo unspecified)	–	78	–	–
CCOC(=O)c1[nH]c(C)c(C(=O)NC2CCCCC2)c1C	–	–	–	–
CS(=O)(=O)c1ccc(Cl)c(NC(=O)COC(=O)c2ccc(S(=O)(=O)N3CCCC3)cc2)c1	·	·	22	·
COc1ccc(OC(F)(F)F)cc1CC1(C)C(=O)Nc2ccc(S(=O)(=O)NC3CCCCC3)cc21 (stereo unspecified)	·	·	–	·
COc1ccc(OC)c(/C(C)=N/Nc2ccc(C(=O)O)cc2)c1	–	–	–	–
COC1=C(c2ccccc2)C(=O)c2ccccc2C1=O	–	–	32	–
C[C@@H]1CN([C@H](C)CO)C(=O)Cc2cc(NC(=O)CCC(F)(F)F)ccc2O[C@@H]1CN(C)S(=O)(=O)c1ccccc1	·	·	–	·
O=C(CN1C(=O)c2ccccc2C1=O)Nc1sc2c(c1C(=O)NCc1ccco1)CCCC2	–	64.0	–	–
CC(C(=O)NC1CC1)c1ncc(C(F)(F)F)cc1Cl (stereo unspecified)	–	–	–	–
Cc1ccc(S(=O)(=O)Nc2ccccc2C(=O)OC(C)C(=O)Nc2ccc3ccccc3c2)cc1[N+](=O)[O-] (stereo unspecified)	–	47	–	–
Cc1ccccc1C[n+]1cccc2ccccc21	–	–	–	·
CCOC(=O)C1(C)CCN1C(=O)c1cccc(Cl)c1 (stereo unspecified)	·	·	–	·
CCCn1c(CCNc2nc(-c3ccc(Cl)c([N+](=O)[O-])c3)cs2)nc2cc(Cl)c(Cl)cc21	–	–	–	–
O=C1N=C(N2C=CC(=C3C=CNC=C3)C=C2)/C(=C/N=NC(=O)c2ccccc2O)S1	-46.2	–	41.4	–
